Bioassay records: PubChem, Johns Hopkins Ion Channel Center
TRPC4 potent – positive allosteric modulators of TRPC4, primary screen, cell-based, mouse TRPC4beta, HEK293 mu-opioid, Fluo-4 calcium | Short transient receptor potential channel 4 (Mus musculus), Q9QUQ5 | DAMGO EC20, Fluo-4 Ca2+ flux; hits give high values | B-score at 10 µM | 310,000 compounds, 0.42% hits;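 active = B-score of calcium response area above 5 SD of library B-scores, with initial fluorescence ratio within 5 SD of library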;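 note: B-score of integrated fluorescence ratio over time as area under calcium response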
Target sequence (Q9QUQ5 whole entry, looked up): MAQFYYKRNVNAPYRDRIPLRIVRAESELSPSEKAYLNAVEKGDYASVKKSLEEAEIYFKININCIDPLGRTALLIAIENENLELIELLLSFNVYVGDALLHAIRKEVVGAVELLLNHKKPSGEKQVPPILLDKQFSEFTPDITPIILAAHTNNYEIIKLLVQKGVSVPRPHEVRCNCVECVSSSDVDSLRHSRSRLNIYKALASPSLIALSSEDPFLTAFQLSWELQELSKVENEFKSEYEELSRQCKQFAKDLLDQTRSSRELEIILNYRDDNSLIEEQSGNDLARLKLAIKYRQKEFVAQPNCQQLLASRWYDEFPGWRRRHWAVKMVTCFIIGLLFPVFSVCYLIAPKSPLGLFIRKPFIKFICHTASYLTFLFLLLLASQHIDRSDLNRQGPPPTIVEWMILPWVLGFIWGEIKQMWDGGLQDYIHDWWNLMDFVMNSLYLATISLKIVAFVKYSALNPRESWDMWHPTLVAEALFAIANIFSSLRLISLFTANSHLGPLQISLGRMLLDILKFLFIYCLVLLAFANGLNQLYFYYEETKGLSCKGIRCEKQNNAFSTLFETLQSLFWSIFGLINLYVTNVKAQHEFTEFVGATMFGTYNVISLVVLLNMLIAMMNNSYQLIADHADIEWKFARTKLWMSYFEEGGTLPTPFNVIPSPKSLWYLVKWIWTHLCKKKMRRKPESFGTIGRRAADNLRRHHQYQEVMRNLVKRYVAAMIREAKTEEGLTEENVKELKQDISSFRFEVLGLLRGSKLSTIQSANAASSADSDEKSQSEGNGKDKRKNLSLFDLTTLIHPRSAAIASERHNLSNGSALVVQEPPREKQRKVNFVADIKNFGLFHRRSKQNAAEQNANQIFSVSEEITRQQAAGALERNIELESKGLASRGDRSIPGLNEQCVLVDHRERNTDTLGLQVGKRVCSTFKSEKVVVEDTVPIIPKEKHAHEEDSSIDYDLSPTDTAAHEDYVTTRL
TRPC6 inhibitor – mouse TRPC6 channel inhibitors, primary screen, cell-based, HEK293, membrane potential dye; 310,000 compounds, 1.1% hits; Short transient receptor potential channel 6 (Mus musculus), Q61143; AID 2553, 2010; ACh-evoked depolarization; hits give low values; B-score at 10 µM;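 active = B-score under library mean minus 3 SD, initial fluorescence not abnormally high, positive integrated signal ratio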;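 note: B-score derived from integrated fluorescence ratio over the kinetic read; more negative B-score means stronger inhibition of depolarization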
TRPC6 act – mouse TRPC6 channel activators, primary screen, cell-based, HEK293, membrane potential dye | Short transient receptor potential channel 6 (Mus musculus), Q61143 | HEK293-TRPC6 membrane potential dye fluorescence; hits give high values | B-score at 10 µM | 310,000 compounds, 0.13% hits;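 active = B-score of the integrated fluorescence ratio above library mean plus 3 SD, and starting fluorescence ratio within library mean plus 5 SD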;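 note: higher score means more depolarization so channel activation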
TRPC4 agonist – activators of mouse TRPC4 channel, primary screen, Fluo4 calcium, HEK293 TRPC4beta/mu-opioid cells; B-score at 10 µM; Fluo4 calcium fluorescence; hits give high values; AID 2237, 2010; Short transient receptor potential channel 4 (Mus musculus), Q9QUQ5; 310,000 compounds, 0.49% hits;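 active = B-score above 5 SD of library B-scores, and initial fluorescence ratio not above library mean plus 5 SD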;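 note: positive B-score marks a calcium rise read as TRPC4 activation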
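Assay system – TRPC4beta and mu-opioid receptor HEK293 stable cells · Measured by – Fluo4 fluorescence, kinetic · Schedule – dye loading 45 min room temperature, 110 s kinetic read · Read-out – B-scored integrated calcium fluorescence ratio · Controls – buffer and maximal DAMGO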
TRPC4 block – inhibitors of mouse TRPC4 channel, primary screen, Fluo4 calcium, HEK293 TRPC4beta/mu-opioid cells | Short transient receptor potential channel 4 (Mus musculus), Q9QUQ5 | DAMGO-evoked Fluo4 calcium flux; hits give low values | B-score at 10 µM | 300,000 compounds, 0.39% hits;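 active = B-score over 3 SD under the library average, no early fluorescence shift, positive overall ratio signal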
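Assay system: HEK293 cells with stable TRPC4beta plus mu-opioid receptor expression; Probe or stimulus: DAMGO in two steps, submaximal then maximal; Dosing: single-point compound dosing; Measured by: Fluo4 calcium-dye fluorescence, kinetic read; Read-out basis: B score from integrated Fluo4 fluorescence ratio.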
TRPC4 spec 2 – second selectivity test of TRPC6 inhibitors: effect on mouse TRPC4; shares compounds with TRPC6 inhibitor; HEK293 TRPC4/MOR, membrane potential dye fluorescence; channel activated by saturating DAMGO dose; inhibition, % at 10 µM; 920 compounds, 42% hits; AID 2776;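 active = compounds whose fluorescence signal differed from control wells by over 3 SD, either direction, in both duplicate plates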
TRPC4 spec – mouse TRPC4 modulation by TRPC6 hits, confirmation, selectivity assay for TRPC6 inhibitor project, cell-based, HEK293 TRPC4/mu-opioid, membrane potential dye. shares compounds with TRPC6 inhibitor. AID 2777, 2010. membrane potential fluorescence. activity change, negative = inhibition, % at 10 µM. 920 compounds, 61% hits;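 active = rise or fall in signal beyond 3 SD of buffer-only wells in both replicate plates, either sign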;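 note: integrated kinetic ratio of fluorescence range over baseline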
HEK293 MPD ctr 2-1 – nonspecific membrane potential effects, parental HEK293, confirmation, counter-screen for TRPC6 inhibitor project, cell-based, second counter screen; 920 compounds, 31% hits; parental HEK293 membrane potential dye fluorescence; maximal acetylcholine challenge after compound addition; shares compounds with TRPC6 inhibitor; signal change vs control, % at 10 µM; AID 2779, 2010;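 active = membrane potential signal moving either way by over 3 SD of the maximum-effect control, in both duplicate plates, meaning non-specific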
HEK293 MPD ctr-1 – membrane potential modulation in parental HEK293, confirmation, counter-screen for TRPC6 inhibitor project, cell-based; shares compounds with TRPC6 inhibitor; parental HEK293 membrane potential dye fluorescence; membrane potential signal change, % at 10 µM; 920 compounds, 60% hits;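 active = membrane potential signal shifting up or down by more than 3 SD of buffer-only wells, on both duplicate plates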
HEK293 MPD ctr-2 – parental HEK293 membrane potential modulation, confirmation, counter-screen for TRPC6 modulator project, cell-based; 2,400 compounds, 51% hits; membrane potential dye fluorescence; AID 488924, 2010; shares compounds with TRPC6 inhibitor; membrane potential signal change, % at 10 µM;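 active = membrane potential signal moves up or down beyond 5 SD from buffer-only wells, on both duplicate plates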
HEK293 MPD ctr 2-2 – parental HEK293 nonspecific activity of TRPC6 modulators, second screen; shares compounds with TRPC6 inhibitor; membrane potential dye fluorescence; after compound, maximal acetylcholine stimulation; inhibition, % at 10 µM; 2,400 compounds, 14% hits;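 active = membrane potential signal drops by more than 5 SD from the mean control signal, in both duplicate plates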;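 note: plate controls were acetylcholine ECmax control wells for no effect and buffer only wells for full effect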
TRPC4/MOR mod – TRPC4 modulation by TRPC6 hit compounds, confirmation, selectivity assay for TRPC6 modulator project, cell-based, HEK293 TRPC4/mu-opioid, membrane potential dye, mouse. shares compounds with TRPC6 inhibitor. membrane potential fluorescence. percent change from control (negative = decrease, positive = increase), % at 10 µM. 2,400 compounds, 69% hits. AID 488927, 2010;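 active = membrane potential signal moved up or down beyond 5 SD of buffer control wells, in both duplicate plates, actives on both sides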;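 note: plate controls were assay buffer wells for no effect and DAMGO maximal-effect wells for full effect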
TRPC4 ctr inh 2 – second check of whether TRPC6 modulators also affect mouse TRPC4. 2,400 compounds, 55% hits. HEK293 TRPC4/mu-opioid, membrane potential dye fluorescence; stimulated with maximal-effect DAMGO. shares compounds with TRPC6 inhibitor. inhibition, % at 10 µM;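 active = drop in membrane potential signal beyond 5 SD of the control wells in both duplicate plates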;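 note: TRPC4 counter screen for TRPC6 hits run under conditions tuned for TRPC6 not TRPC4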
TRPC6 block conf – mouse TRPC6 channel inhibitors, confirmation, HEK293 cells, membrane potential dye, duplicate; shares compounds with TRPC6 inhibitor; AID 488960, 2010; inhibition, % at 10 µM; 3,300 compounds, 43% hits; ACh-evoked depolarization;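 active = fluorescence ratio falls more than 5 SD below the full-stimulation control mean, in both duplicate runs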;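 note: integrated fluorescence ratio of peak minus minimum over baseline after agonist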
TRPC6 act confirm – mouse TRPC6 channel activators, confirmation, HEK293 cells, membrane potential dye, duplicate; HEK293-TRPC6 membrane potential dye fluorescence, FDSS; 2,800 compounds, 11% hits; activation, % at 10 µM; shares compounds with TRPC6 inhibitor;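 active = ratio signal rise beyond 5 SD above unstimulated control wells' mean, seen in both duplicate runs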;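 note: plate controls were buffer EC0 wells for no effect and acetylcholine ECmax response for full effect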
Numbers without * were called inactive; i = inactive; nt = no result shown. Rows were chosen to be rich in hits. Some 2.3% of all compounds tested hit in one or more screens of this group.

SMILES | TRPC4 potent | TRPC6 inhibitor | TRPC6 act | TRPC4 agonist | TRPC4 block | TRPC6 block conf | TRPC6 act confirm | others
Cc1cc(N2CCC(C)CC2)nc(-c2ccccc2O)n1 | i | i | i | i | i | nt | nt
O=C1c2ccccc2C(=O)c2c1ccc(C(=O)N1CCCCC1)c2NCCO | i | i | i | i | i | nt | nt
COC(=O)CSc1nc(-c2ccccc2)c2c(c1C#N)CCCC2 | i | i | i | i | i | nt | nt
O=C(NC1CCS(=O)(=O)C1)c1cnccn1 (stereo not drawn) | i | i | i | i | i | nt | nt
Cc1cc(N2CCN(C)CC2)ccc1NC(=O)c1ccc(-c2ccc(Cl)cc2)o1 | i | -9* | i | 50* | i | 67%* | i | TRPC4 spec 2=16%*;TRPC4 spec=2.7%*;HEK293 MPD ctr 2-1=i;HEK293 MPD ctr-1=-334%*
O=C(Oc1ccc(F)c(F)c1)c1ccc2c(=O)n3c(nc2c1)CCC3 | i | -5.1* | i | i | i | i | i | HEK293 MPD ctr-2=i;HEK293 MPD ctr 2-2=i;TRPC4/MOR mod=i;TRPC4 ctr inh 2=i
CCOc1ccc(-c2c[n+]3c(n2-c2ccccc2)CCCCC3)cc1 | i | -5* | i | i | i | i | i | HEK293 MPD ctr-2=i;HEK293 MPD ctr 2-2=i;TRPC4/MOR mod=i;TRPC4 ctr inh 2=i
CSc1ccccc1NC(=O)CN(C)Cc1c(O)ccc2ccccc12 | i | i | i | i | i | nt | nt
Clc1ccc2c(c1)C(N1CCNCC1)Cc1ccccc1S2 (stereo not drawn) | i | -5.4* | i | i | i | 64%* | i | HEK293 MPD ctr-2=i;HEK293 MPD ctr 2-2=i;TRPC4/MOR mod=i;TRPC4 ctr inh 2=74%*
CCN1CCN(CCc2nc3cc([N+](=O)[O-])ccc3n2C)CC1 | i | i | i | i | i | nt | nt
Cc1c(O)c(CN2CCCCC2)cc2c3c(c(=O)oc12)CCC3 | i | -10* | i | i | i | 44%* | i | HEK293 MPD ctr-2=-243%*;HEK293 MPD ctr 2-2=i;TRPC4/MOR mod=-39%*;TRPC4 ctr inh 2=i
COc1ccc(NC(=S)N(CCCN2CCN(C)CC2)Cc2cccs2)cc1 | i | i | i | i | i | nt | nt
CN1CCN(c2ccc(NC(=O)COc3ccccc3)cc2Cl)CC1 | i | i | i | i | i | nt | nt
CN(C)C(CNC(=O)c1cc(S(=O)(=O)N(C)c2ccccc2)ccc1Cl)c1ccccc1 (stereo not drawn) | i | i | i | i | i | nt | nt
CN(C)C(CNC(C(=O)Nc1ccc([N+](=O)[O-])cc1Br)c1ccccc1)c1ccccc1 (stereo not drawn) | i | i | i | 74* | i | nt | nt
COCCCn1c(=NC(=O)c2ccccc2)c(C#N)cc2c(=O)n3cccc(C)c3nc21 | i | -6.7* | i | i | i | i | i | HEK293 MPD ctr-2=i;HEK293 MPD ctr 2-2=i;TRPC4/MOR mod=i;TRPC4 ctr inh 2=i
CCC(=O)c1ccc(OCC(O)CNCc2ccc(F)cc2)cc1 (stereo not drawn) | i | i | i | i | i | nt | nt
O=C1CCCc2ccccc2N1Cc1ccccc1 | i | i | i | i | i | nt | nt
COc1ccccc1/C=C1\SC(=S)N(NS(=O)(=O)c2ccccc2)C1=O | i | i | i | i | i | nt | nt
O=C(NCCC1CCCCN1S(=O)(=O)c1cccs1)C(=O)Nc1cccc(F)c1 (stereo not drawn) | i | i | i | i | i | nt | nt
O=[N+]([O-])c1ccc2c(c1)/C(=N\O)c1ccccc1-2 | i | i | i | i | i | nt | nt
Cc1ccc(C2OC(=O)c3ccccc32)cc1 (stereo not drawn) | i | i | i | i | i | nt | nt
Cc1ccc(S(=O)(=O)N2CCN(C(=O)C3=COCCO3)CC2)cc1C | i | -7* | i | i | i | i | i | TRPC4 spec 2=i;TRPC4 spec=-0.7%*;HEK293 MPD ctr 2-1=i;HEK293 MPD ctr-1=i
CCCCOc1ccccc1NC(=O)CSc1nnnn1C(C)(C)C | i | i | 12* | i | i | nt | 114%* | HEK293 MPD ctr-2=187%*;HEK293 MPD ctr 2-2=i;TRPC4/MOR mod=38%*;TRPC4 ctr inh 2=i
CC1CCN(c2nc(/C=C/c3ccccc3)nc3ccccc23)CC1 | i | -6.1* | i | i | i | i | i | HEK293 MPD ctr-2=i;HEK293 MPD ctr 2-2=i;TRPC4/MOR mod=-19%*;TRPC4 ctr inh 2=i
